Experiment [1] can be described thus: inhibitors of TNFa-induced NFkB p65 translocation, primary screen, imaging, HUVEC, MLSMR starter and 10KST1 sets (AID 438;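 active = inhibition above 20% together with a positive visual image hit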;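 note: compound added about 3h40 before a 20 min TNFalpha stimulation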;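 for inhibition: signal is the nuclear over cytoplasmic p65 intensity ratio per well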). To be noted: HUVEC TNFa-induced p65 nuclear translocation; cell count: measured here: nuclei count (cytotoxicity indicator), at 2.08 µM; inhibition: at 2 µM, stronger effect = higher value, 0% TNFa-plus-vehicle, 100% no-TNFa wells.
A short description of experiment [2]: inhibitors of mutant huntingtin aggregation, primary screen, imaging, exon1htt(103Q)mCFP cells, high-content imaging (AID 483).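 For nuclei count: percent of the per-plate median nuclei count of sample wells.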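 Note: compound exposure lasted 3 days before fixation.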 As to conditions: exon1htt(103Q)mCFP cell line, aggregate imaging, at 2 µM; inhibition of aggregation: stronger effect = higher value; nuclei count: measured here: cell count, toxicity.
A short description of experiment [3]: inhibitors of E-selectin induction by TNFa, primary screen, imaging, HUVEC, immunofluorescence, MLSMR starter and 10KST1 sets (AID 487;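 active = visually confirmed hit in the image check and inhibition above 20%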;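 for inhibition: signal is fraction of cell area covered by stained E-selectin grains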;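 for nuclei count: 100% = median nuclei count of all wells on the same plate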). As to conditions: HUVEC TNFalpha-induced E-selectin immunofluorescence imaging, at 2 µM; inhibition: stronger effect = higher value; nuclei count: measured here: cell number, toxicity.
Experiment [4] concerns the target Voltage-gated potassium channel subunit beta-2 (Rattus norvegicus) (UniProt P62483). As to the kind of experiment: KvBeta enzyme negative modulators, primary screen, biochemical, NADPH fluorescence (AID 622;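 active = fluorescence slope higher than the sample average by over 3 SD, cut at about -0.22 in these data, passing the limit was not always enough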;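 note: slope of raw intensity against log time taken from 70 to 1610 s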). As to conditions: recombinant KvBeta, 4-cyanobenzaldehyde reduction, at 10 µM, stronger effect = higher value.
Experiment [5] has the same target. The experiment in a line: KvBeta positive modulators, primary screen, biochemical, NADPH fluorescence (AID 623;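 active = NADPH fluorescence slope more negative than the mean of all samples by about 3 SD, 99.7% confidence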;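 note: fluorescence intensity change per second fitted from 20 to 320 s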). As to conditions: Recombinant KvBeta, NADPH fluorescence decrease slope, 10 min; at 10 µM; stronger effect = lower value.
Experiment [6] addresses Muscarinic acetylcholine receptor M4 (Homo sapiens) (UniProt P08173). The experiment in a line: compounds altering M4/GIRK thallium flux, either direction, primary screen, M4 allosteric agonist project, cell-based, HEK293 M4/GIRK, BTC-AM (AID 625;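 active = fluorescence slope after compound addition differing from the mean of all tested samples at 99.7% confidence, mostly higher but some lower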;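 note: thallium influx through GIRK channels coupled to M4 in HEK293 cells with BTC-AM dye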). To be noted: at 10 µM, actives lie on both sides. A digest of the protocol:
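Material – HEK293 cells with M4 receptor and GIRK channels · Buffer or medium – pH 7.3 thallium assay buffer · Doses – one dose, 10 µM final · Timing – cells overnight at 37 °C, BTC-AM loading 1 h, reads 2 min total · Measured by – kinetic fluorescence with BTC-AM dye · Controls – carbachol and DMSO controls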

Experiment [7] is described as follows: inhibitors of Sendai virus-induced IRF3 signaling, primary screen, TLR/RLR signaling modifier project, cell-based, Sendai virus stimulus, luciferase, 10K MLSCN set (AID 602276;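 active = inhibition at or above 50% at 10 µM; inactive = inhibition below 50%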;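 note: firefly luciferase from ISG56 promoter only with Renilla not read in this screen; 0% = Sendai virus plus DMSO and 100% = medium plus DMSO without virus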). To be noted: HEK293 RL24 IRF3 luciferase reporter, at 10 µM, stronger effect = higher value.
Experiment [8] can be described thus: inhibitors of poly I:C-induced TLR3 signaling, primary screen, cell-based, poly I:C stimulus, luciferase, 10K MLSCN set (AID 602277;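 active = inhibition of the reporter signal at or above 50%; inactive = inhibition below 50%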). To be noted: HEK293-TLR3 RL24 IRF3 luciferase reporter, at 10 µM, stronger effect = higher value.

Active and inactive are the calls of the source.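 Rule for the calls, unless noted: active = visual image review flags a hit and inhibition of aggregation exceeds 20%; inconclusive = visual hit but inhibition at or below 20%; inactive = no hit on visual image review.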

Chain of Muscarinic acetylcholine receptor M4 (Homo sapiens) (P08173 whole entry, looked up): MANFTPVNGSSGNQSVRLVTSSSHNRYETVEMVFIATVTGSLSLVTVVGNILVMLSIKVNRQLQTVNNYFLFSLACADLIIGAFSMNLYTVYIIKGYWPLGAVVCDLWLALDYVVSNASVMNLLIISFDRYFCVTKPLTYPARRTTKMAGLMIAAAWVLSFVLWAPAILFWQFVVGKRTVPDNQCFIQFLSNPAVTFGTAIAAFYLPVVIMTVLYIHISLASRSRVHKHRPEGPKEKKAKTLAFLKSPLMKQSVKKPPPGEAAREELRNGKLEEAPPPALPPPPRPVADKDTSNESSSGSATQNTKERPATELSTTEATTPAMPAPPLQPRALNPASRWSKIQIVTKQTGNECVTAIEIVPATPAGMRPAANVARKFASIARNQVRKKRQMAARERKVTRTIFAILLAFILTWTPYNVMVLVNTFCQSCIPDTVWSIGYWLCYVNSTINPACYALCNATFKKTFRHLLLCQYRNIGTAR
Chain of Voltage-gated potassium channel subunit beta-2 (Rattus norvegicus) (P62483 whole entry, looked up): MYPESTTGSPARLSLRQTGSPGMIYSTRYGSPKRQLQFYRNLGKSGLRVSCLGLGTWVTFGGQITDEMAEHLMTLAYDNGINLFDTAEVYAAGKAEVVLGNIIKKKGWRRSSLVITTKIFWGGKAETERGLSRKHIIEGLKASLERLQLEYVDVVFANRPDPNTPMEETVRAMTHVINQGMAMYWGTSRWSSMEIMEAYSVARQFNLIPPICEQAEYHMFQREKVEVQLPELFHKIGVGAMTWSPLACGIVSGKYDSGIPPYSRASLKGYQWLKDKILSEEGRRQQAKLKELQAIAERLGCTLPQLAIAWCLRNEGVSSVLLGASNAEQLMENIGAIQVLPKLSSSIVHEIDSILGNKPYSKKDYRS

On to `CCc1nccn1S(=O)(=O)c1ccc2ccc(C)cc2c1`, for which the cell count in experiment [1] is 319. Moreover, the inhibition is -8.5% (inactive) in experiment [1], -60.6% (inactive) in experiment [3], -9.41% (inactive) in experiment [7] and -15.4% (inactive) in experiment [8]. For the same compound, in experiment [2], the inhibition of aggregation was -4.1% (inactive). The nuclei count is 104% in experiment [2] and 112% in experiment [3]. Moreover, the fluorescence slope in experiment [4] was -0.512 (inactive); in experiment [6] it was 0.00461 (inactive). In addition, the NADPH fluorescence slope in experiment [5] was 1.6e-05 (inactive).
With `Cc1nnc(C)n1/N=C/c1cccc(Oc2ccccc2)c1`, the cell count in experiment [1] amounted to 344. Moreover, the inhibition in experiment [1] was -0.6% (inactive); in experiment [3], -5.9% (inactive); in experiment [7], 21.3% (inactive); in experiment [8] it was 31.8% (inactive). Further, in experiment [2], the inhibition of aggregation is 0.1% (inactive). Moreover, the results for the nuclei count in experiment [2] and in experiment [3] were 102% and 106%, respectively. The figures for the fluorescence slope in experiment [4] and in experiment [6] were -0.462 (inactive) and 0.00567 (inactive), respectively. The NADPH fluorescence slope in experiment [5] is 1.6e-05 (inactive).
With `COc1ccccc1N1CCN(CCCNC(=O)Nc2ccccc2)CC1`, the cell count in experiment [1] was determined as 377. The inhibition in experiment [1] is 8.7% (inactive); in experiment [3], -129% (inactive); in experiment [7], 15.3% (inactive); in experiment [8], 23.9% (inactive). Besides, in experiment [2], the inhibition of aggregation is 8.2% (inactive). Also, the nuclei count was 96.1% in experiment [2] and 106% in experiment [3]. The fluorescence slope in experiment [4] is -0.449 (inactive); in experiment [6], 0.00541 (inactive). Also, in experiment [5], the NADPH fluorescence slope is 1.8e-05 (inactive).
Consider `CCn1ncc(C2=NOC(C(=O)NCc3ccc(Cl)cc3)C2)c1C` (centres undefined), for which the cell count in experiment [1] was 576. Further, the inhibition is 13.4% (inactive) in experiment [1], -240% (inactive) in experiment [3], 2.33% (inactive) in experiment [7] and 86.7% (active) in experiment [8]. Also, the inhibition of aggregation in experiment [2] is -30.2% (inactive). For the same compound, the nuclei count in experiment [2] was found to be 36.3%; in experiment [3], 102%. Further, the results for the fluorescence slope in experiment [4] and in experiment [6] were -0.421 (inactive) and 0.0055 (inactive), respectively. For the same compound, the NADPH fluorescence slope in experiment [5] is 2.6e-05 (inactive).
On to `CC(C)c1ccc(NC(=O)C2CC(=O)N(C(C)C)C2)cc1` (centres undefined), for which the cell count in experiment [1] stood at 232. Moreover, the inhibition in experiment [1] was -2.3% (inactive); in experiment [3] it was -44.3% (inactive); in experiment [7] it was 12.8% (inactive); in experiment [8], -37.1% (inactive). Besides, the inhibition of aggregation in experiment [2] was 21% (inactive). Moreover, the nuclei count is 81.7% in experiment [2] and 108% in experiment [3]. Moreover, the fluorescence slope is -0.558 (inactive) in experiment [4] and 0.0102 (inactive) in experiment [6]. The NADPH fluorescence slope in experiment [5] is -6.2e-05 (inactive).
Turning to `O=c1cc(-c2ccco2)oc2ccc(Cl)cc12`, the cell count in experiment [1] amounted to 286. For the same compound, the inhibition in experiment [1] is -0.8% (inactive); in experiment [3] it was 32.1% (inactive); in experiment [7], 6.8% (inactive); in experiment [8], -71.7% (inactive). The inhibition of aggregation in experiment [2] is 19.7% (inactive). Further, the nuclei count in experiment [2] is 70%; in experiment [3], 111%. Also, the fluorescence slope in experiment [4] was -0.568 (inactive); in experiment [6] it was 0.00691 (inactive). Besides, the NADPH fluorescence slope in experiment [5] was -2.4e-05 (inactive).
`Cc1nc2ccccc2c(=O)n1NC(=O)c1c(O)c2c(n(CC(C)C)c1=O)CCCC2`: the cell count in experiment [1] is 439. For the same compound, the inhibition in experiment [1] is 4% (inactive); in experiment [3], 21.1% (inactive); in experiment [7], 18.5% (inactive); in experiment [8], 13.4% (inactive). Besides, the inhibition of aggregation in experiment [2] was 9.9% (inactive). Moreover, the nuclei count in experiment [2] was determined as 76.7%; in experiment [3], 101%. Moreover, the fluorescence slope in experiment [4] is -0.558 (inactive); in experiment [6] it was 0.00523 (inactive). In experiment [5], the NADPH fluorescence slope is -5e-05 (inactive).
With `CC(C)CCNC(=O)NC(=O)CN1C(=O)NC2(CCCCC2)C1=O`, the cell count in experiment [1] amounted to 560. For the same compound, the inhibition is -14.9% (inactive) in experiment [1], -209% (inactive) in experiment [3], -8.08% (inactive) in experiment [7] and -2.49% (inactive) in experiment [8]. Also, in experiment [2], the inhibition of aggregation was 13.2% (inactive). The nuclei count in experiment [2] amounted to 106%; in experiment [3], 87%. Besides, the fluorescence slope in experiment [4] is -0.498 (inactive); in experiment [6], 0.00636 (inactive). The NADPH fluorescence slope in experiment [5] was 7.2e-05 (inactive).
On to `Cc1nnc(SCC(=O)Nc2ccc3c(c2)OCCO3)n1CC1CCCO1` (centres undefined), for which the cell count in experiment [1] worked out at 662. The inhibition in experiment [1] is -5% (inactive); in experiment [3], -39.4% (inactive); in experiment [7], 14.8% (inactive); in experiment [8] it was 7.29% (inactive). Moreover, in experiment [2], the inhibition of aggregation was -0.8% (inactive). Besides, the values for the nuclei count in experiment [2] and in experiment [3] were 105% and 114%, respectively. Further, the fluorescence slope in experiment [4] is -0.341 (inactive); in experiment [6] it was 0.00537 (inactive). In addition, the NADPH fluorescence slope in experiment [5] is -5.6e-05 (inactive).
Consider `CC1(C)Cc2noc(N)c2C(C)(C)N1OC(=O)c1ccco1`, for which, in experiment [1], the cell count amounted to 295. Also, the inhibition in experiment [1] was -6.6% (inactive); in experiment [3] it was -89.1% (inactive); in experiment [7] it was 16.2% (inactive); in experiment [8] it was 23.5% (inactive). For the same compound, the inhibition of aggregation in experiment [2] was 21.5% (inactive). Also, the nuclei count in experiment [2] stood at 87.2%; in experiment [3], 88.4%. For the same compound, the fluorescence slope in experiment [4] is -0.474 (inactive); in experiment [6], 0.00628 (inactive). Further, the NADPH fluorescence slope in experiment [5] was 2.9e-05 (inactive).
Regarding `NS(=O)(=O)c1ccc(NCc2c(F)cccc2Cl)cc1`, the cell count in experiment [1] came to 300. Besides, the inhibition was -3% (inactive) in experiment [1], 38.8% (inactive) in experiment [3], 8.08% (inactive) in experiment [7] and -2.77% (inactive) in experiment [8]. The inhibition of aggregation in experiment [2] was 36.6% (inactive). Besides, the nuclei count in experiment [2] is 79.8%; in experiment [3], 99.4%. Besides, the figures for the fluorescence slope in experiment [4] and in experiment [6] were -0.515 (inactive) and 0.00288 (inactive), respectively. In addition, the NADPH fluorescence slope in experiment [5] was -0.000161 (inactive).
As for `COc1nc(OC)nc(N2CCC(C(=O)NC3CCCCCC3)CC2)n1`, in experiment [1], the cell count stood at 462. In addition, the inhibition in experiment [1] was 7.8% (inactive); in experiment [3], -6% (inactive); in experiment [7], -10% (inactive); in experiment [8], -8.66% (inactive). Moreover, in experiment [2], the inhibition of aggregation was 6.7% (inactive). Besides, the figures for the nuclei count in experiment [2] and in experiment [3] were 87.3% and 110%, respectively. Moreover, the fluorescence slope in experiment [4] was -0.469 (inactive); in experiment [6], 0.00646 (inactive). Also, in experiment [5], the NADPH fluorescence slope is 6.4e-05 (inactive).
Turning to `CCOc1ccc(C(=O)Cc2ccc3oc(C(=O)O)cc3c2)c(O)c1`, the cell count in experiment [1] worked out at 580. The inhibition in experiment [1] is 10.2% (inactive); in experiment [3], -3.3% (inactive); in experiment [7], 16.4% (inactive); in experiment [8] it was 22.3% (inactive). In experiment [2], the inhibition of aggregation is 4.1% (inactive). The nuclei count came to 63.8% in experiment [2] and 97.5% in experiment [3]. For the same compound, the fluorescence slope in experiment [4] was -0.522 (inactive); in experiment [6], 0.00668 (inactive). In addition, the NADPH fluorescence slope in experiment [5] was -4.9e-05 (inactive).
Regarding `O=C(c1ccccc1)c1coc2ccc(O)c(CN3CCOCC3)c12`, the cell count in experiment [1] is 651. Further, the inhibition in experiment [1] was -5.8% (inactive); in experiment [3], 1.5% (inactive); in experiment [7], 14.5% (inactive); in experiment [8], 18.2% (inactive). For the same compound, the inhibition of aggregation in experiment [2] is 8.4% (inactive). Besides, the nuclei count in experiment [2] was 77.4%; in experiment [3], 102%. Further, the fluorescence slope in experiment [4] is -0.577 (inactive); in experiment [6], 0.00407 (inactive). In experiment [5], the NADPH fluorescence slope is 3.5e-06 (inactive).

The values are drawn from PubChem BioAssay.
